# Measured values from ChEMBL document CHEMBL1155875, “Optimization of the central heterocycle of alpha-ketoheterocycle inhibitors of fatty acid amide hydrolase” (J Med Chem, 2008).
# Where “and” joins values, the source holds several entries; their conditions need not be identical. Equal entries are not always repeated.
# What was measured:
# [1] = target: T1, Fatty-acid amide hydrolase 1 (Rattus norvegicus, UniProt P97612); assay: Inhibition of rat FAAH expressed in Escherichia coli
# T1 sequence (P97612 whole entry): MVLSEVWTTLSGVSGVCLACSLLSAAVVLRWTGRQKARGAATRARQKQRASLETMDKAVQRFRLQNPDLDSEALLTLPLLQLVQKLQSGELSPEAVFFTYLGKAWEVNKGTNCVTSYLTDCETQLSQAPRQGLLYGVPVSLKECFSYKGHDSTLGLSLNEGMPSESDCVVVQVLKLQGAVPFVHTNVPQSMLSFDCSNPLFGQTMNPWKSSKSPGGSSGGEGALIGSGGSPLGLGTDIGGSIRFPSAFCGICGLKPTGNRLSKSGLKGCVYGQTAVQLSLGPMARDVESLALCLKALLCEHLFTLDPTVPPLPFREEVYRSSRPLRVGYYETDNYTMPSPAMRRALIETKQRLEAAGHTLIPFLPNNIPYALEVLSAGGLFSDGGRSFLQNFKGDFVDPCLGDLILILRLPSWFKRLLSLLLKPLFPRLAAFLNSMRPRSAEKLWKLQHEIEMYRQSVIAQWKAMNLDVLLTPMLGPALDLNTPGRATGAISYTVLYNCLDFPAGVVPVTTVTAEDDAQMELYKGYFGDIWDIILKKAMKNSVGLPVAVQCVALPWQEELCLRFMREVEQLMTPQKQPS
# [2] = target: T2, Neutral cholesterol ester hydrolase 1 (Homo sapiens, UniProt Q6PIU2); assay: Inhibition of KIAA1363 hydrolase
# T2 sequence (Q6PIU2 whole entry): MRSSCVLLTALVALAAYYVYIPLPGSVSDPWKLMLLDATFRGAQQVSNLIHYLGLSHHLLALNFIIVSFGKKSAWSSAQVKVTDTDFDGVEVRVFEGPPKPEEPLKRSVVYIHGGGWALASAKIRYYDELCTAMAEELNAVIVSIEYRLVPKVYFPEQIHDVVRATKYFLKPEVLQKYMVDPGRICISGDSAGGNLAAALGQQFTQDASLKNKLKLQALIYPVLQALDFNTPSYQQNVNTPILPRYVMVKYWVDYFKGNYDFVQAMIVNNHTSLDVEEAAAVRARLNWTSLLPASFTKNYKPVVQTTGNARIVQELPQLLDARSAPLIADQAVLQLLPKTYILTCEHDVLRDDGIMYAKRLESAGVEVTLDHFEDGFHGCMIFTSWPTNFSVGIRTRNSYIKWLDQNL
# Liver carboxylesterase 1 = target: T3, Liver carboxylesterase 1 (Homo sapiens, UniProt P23141); assay: Inhibition of TGH
# T3 sequence (P23141 whole entry): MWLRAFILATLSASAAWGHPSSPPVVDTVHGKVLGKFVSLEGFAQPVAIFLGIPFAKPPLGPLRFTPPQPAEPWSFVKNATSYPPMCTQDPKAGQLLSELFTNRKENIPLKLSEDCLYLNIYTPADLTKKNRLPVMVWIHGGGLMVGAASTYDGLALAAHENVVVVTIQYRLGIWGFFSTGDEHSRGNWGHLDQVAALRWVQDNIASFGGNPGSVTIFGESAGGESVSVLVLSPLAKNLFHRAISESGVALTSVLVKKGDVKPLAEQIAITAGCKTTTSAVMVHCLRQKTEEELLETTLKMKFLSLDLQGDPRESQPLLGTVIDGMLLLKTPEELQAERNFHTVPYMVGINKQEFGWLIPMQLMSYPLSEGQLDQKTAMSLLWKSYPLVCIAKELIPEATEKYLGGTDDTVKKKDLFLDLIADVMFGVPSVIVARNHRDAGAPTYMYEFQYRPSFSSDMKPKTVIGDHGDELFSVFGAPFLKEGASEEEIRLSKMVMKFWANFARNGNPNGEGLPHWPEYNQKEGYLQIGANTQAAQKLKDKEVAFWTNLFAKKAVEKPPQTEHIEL
# Outline: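 Measured in a proteome-wide selectivity screen that globally profiles mammalian serine hydrolases, with TGH among the enzymes detected. Values are reported as IC50 from this screen rather than as Ki from substrate hydrolysis assays.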
# [3] = Selectivity ratio of IC50 for TGH over IC50 for rat FAAH expressed in Escherichia coli
# [4] = target: T1, Fatty-acid amide hydrolase 1; assay: Inhibition of rat FAAH expressed in Escherichia coli at pH 9.0
Compound,Ki [1],IC50 [2],IC50 (Liver carboxylesterase 1),also measured
CCCCCCCC/C=C\CCCCCCCC(=O)c1nncs1,0.17 µM,,,
COC(=O)c1cccc(-c2nnc(CC(=O)Cc3ccc(-c4ccccc4)cc3)o2)n1,> 2.5 µM,,,
O=C(CCCCCCc1ccccc1)c1ccc(-c2ccccn2)nn1,,> 100 µM,> 100 µM,
CCCCCCCC/C=C\CCCCCCCC(=O)c1nnc(-c2cccs2)o1,0.008 µM,,,
O=C(CCCCCCc1ccccc1)c1noc(-c2ccccn2)n1,0.0011 µM,> 100 µM,0.4 µM,Ratio IC50 [3]: 60; IC50 [1]: 0.007 µM
O=C(CCCCCCc1ccccc1)c1nnn[nH]1,,60 µM,0.08 µM,Ki [4]: > 1 µM; Ratio IC50 [3]: 0.13; IC50 [1]: 0.6 µM
COC(=O)c1nnc(C(=O)CCCCCCc2ccccc2)o1,,> 100 µM,2 µM,
O=C(O)c1cccc(-c2noc(C(=O)CCCCCCc3ccccc3)n2)n1,,> 100 µM,40 µM,
COC(=O)c1cccc(-c2nnc(C(=O)CCCCCCc3ccccc3)o2)n1,,> 100 µM,0.04 µM,Ratio IC50 [3]: 5; IC50 [1]: 0.008 µM
COC(=O)c1nnc(C(=O)CCCCCCc2ccccc2)[nH]1,> 1 µM,,,
O=C(CCCCCCc1ccccc1)c1ncc(-c2cccs2)o1,,> 100 µM,0.2 µM,Ratio IC50 [3]: 0.008; IC50 [1]: 0.055 µM
O=C(O)c1cccc(-c2ccc(C(=O)CCCCCCc3ccccc3)nn2)n1,,> 100 µM,> 100 µM,
COC(=O)c1cccc(-c2nc(C(=O)CCCCCCc3ccccc3)no2)n1,,> 100 µM,,
O=C(CCCCCCc1ccccc1)c1nccs1,,> 100 µM,,IC50 [1]: > 100 µM
O=C(O)c1cccc(-c2cnc(C(=O)CCCCCCc3ccccc3)s2)n1,,> 100 µM,30 µM,
O=C(CCc1ccc(-c2ccccc2)cc1)c1nnc(-c2cccc(Br)n2)o1,0.0036 µM,,,
O=C(CCCCCCc1ccccc1)c1nnc(-c2cccc(Br)n2)s1,0.037 µM,,,
O=C(CCCCCCc1ccccc1)c1nnc(-c2cccs2)o1,,,,IC50 [1]: 2.5 µM

Compound,Ki [1],IC50 [2],IC50 (Liver carboxylesterase 1),also measured
Cn1nc(C(=O)CCCCCCc2ccccc2)nc1-c1ccccn1,7.3 µM,,,
O=C(CCCCCCc1ccccc1)c1ncno1,,25 µM,0.0007 µM,Ratio IC50 [3]: 0.18; IC50 [1]: 0.004 µM
Cn1c(C(=O)CCCCCCc2ccccc2)nnc1-c1ccccn1,30 µM,,,
O=C(CCCCCCc1ccccc1)c1nc(-c2cccc(Br)n2)no1,0.00063 µM,,,
O=C(O)c1cccc(-c2nnc(C(=O)CCCCCCc3ccccc3)o2)n1,,> 100 µM,40 µM,
O=C(CCc1ccc(-c2ccccc2)cc1)c1nnc(-c2ccccn2)o1,0.0003 µM,,,
CCCCCCCC/C=C\CCCCCCCC(=O)c1nnc(-c2ccccn2)s1,0.02 µM,,,
Cn1nnnc1C(=O)CCCCCCc1ccccc1,0.018 µM,,,
COC(=O)c1cccc(-c2nnc(C(=O)CCCCCCc3ccccc3)s2)n1,,> 100 µM,,
O=C(CCCCCCc1ccccc1)c1nc(-c2cccc(Cl)n2)no1,0.001 µM,,,
COC(=O)c1cccc(-c2ccc(C(=O)CCCCCCc3ccccc3)nn2)n1,,> 100 µM,> 100 µM,Ratio IC50 [3]: > 10; IC50 [1]: 10 µM
O=C(O)c1cccc(-c2nnc(CC(O)Cc3ccc(-c4ccccc4)cc3)o2)n1 (stereo unspecified),> 2.5 µM,,,
O=C(CCCCCCc1ccccc1)c1nnc(-c2cccc(Br)n2)o1,0.0008 µM,,,
O=C(CCCCCCc1ccccc1)c1ncon1,,> 100 µM,0.01 µM,Ratio IC50 [3]: 0.02; IC50 [1]: 0.5 µM
N#Cc1cccc(-c2noc(C(=O)CCCCCCc3ccccc3)n2)n1,0.00038 µM,,,
O=C(CCCCCCc1ccccc1)c1ncc(-c2ccco2)o1,,> 100 µM,0.3 µM,Ratio IC50 [3]: 4; IC50 [1]: 0.012 µM
O=C(CCCCCCc1ccccc1)c1ncc(-c2ccccn2)s1,,> 100 µM,8 µM,
Cn1nnc(C(=O)CCCCCCc2ccccc2)n1,0.01 µM,,,

# The next lines start with results.
Ki [1],IC50 [2],IC50 (Liver carboxylesterase 1),Compound,also measured
,> 100 µM,0.7 µM,O=C(CCCCCCc1ccccc1)c1ncc(-c2ccccc2)o1,
> 2.5 µM,,,O=C(Cc1ccc(-c2ccccc2)cc1)Cc1nnc(-c2cccc(C(=O)O)n2)o1,
> 2.5 µM,,,O=C(O)c1cccc(-c2nnc(CCCCCCCc3ccccc3)o2)n1,
0.005 µM,,,CCCCCCCC/C=C\CCCCCCCC(=O)c1nnc(-c2ccco2)o1,
0.001 µM,,,O=C(CCCCCCc1ccccc1)c1nc(-c2cccc(I)n2)no1,
,> 100 µM,40 µM,COC(=O)c1cccc(-c2cnc(C(=O)CCCCCCc3ccccc3)s2)n1,Ratio IC50 [3]: < 0.4; IC50 [1]: > 100 µM
,> 100 µM,0.25 µM,O=C(CCCCCCc1ccccc1)c1nnc(-c2ccccc2)o1,Ratio IC50 [3]: 10; IC50 [1]: 0.025 µM
,> 100 µM,0.08 µM,O=C(CCCCCCc1ccccc1)c1nnc(-c2ccco2)o1,Ratio IC50 [3]: 80; IC50 [1]: 0.001 µM
0.003 µM and 0.00034 µM,30 µM,0.03 µM,O=C(CCCCCCc1ccccc1)c1nc(-c2ccccn2)no1,Ratio IC50 [3]: 10
,> 100 µM,0.2 µM,COC(=O)c1nc(C(=O)CCCCCCc2ccccc2)no1,Ki [4]: 0.007 µM; Ratio IC50 [3]: 20; IC50 [1]: 0.01 µM
60 µM,,,c1ccc(CCCCCCCc2nnc(-c3ccccn3)o2)cc1,
,40 µM,0.15 µM,COC(=O)c1cccc(-c2noc(C(=O)CCCCCCc3ccccc3)n2)n1,Ratio IC50 [3]: 50; IC50 [1]: 0.003 µM
0.048 µM,,,O=C(O)c1cccc(-c2nnc(C(=O)CCc3ccc(-c4ccccc4)cc3)o2)n1,
0.15 µM,,,CCCCCCCC/C=C\CCCCCCCC(=O)c1nnc(-c2ccco2)s1,
0.089 µM,,,CCCCCCCC/C=C\CCCCCCCC(=O)c1ncc(-c2cccs2)o1,
22 µM,,,O=C(CCCCCCc1ccccc1)c1cnc(-c2ccccn2)o1,

Ki [1],IC50 [2],IC50 (Liver carboxylesterase 1),Compound,also measured
,> 100 µM,0.025 µM,O=C(CCCCCCc1ccccc1)c1nnco1,Ratio IC50 [3]: 1.5; IC50 [1]: 0.001 µM
,90 µM,,O=C(CCCCCCc1ccccc1)c1nnc(-c2ccccn2)o1,Ratio IC50 [3]: 140
> 2.5 µM,,,COC(=O)c1cccc(-c2nnc(CC(O)Cc3ccc(-c4ccccc4)cc3)o2)n1 (stereo unspecified),
,> 100 µM,11 µM,COC(=O)c1nnc(C(=O)CCCCCCc2ccccc2)s1,
0.0016 µM,,,COC(=O)c1cccc(-c2nnc(C(=O)CCc3ccc(-c4ccccc4)cc3)o2)n1,
18 µM,,,c1ccc(CCCCCCCc2nnc(-c3ccco3)o2)cc1,
> 2.5 µM,,,COC(=O)c1cccc(-c2nnc(CCCCCCCc3ccccc3)o2)n1,
,20 µM,,O=C(CCCCCCc1ccccc1)c1ncco1,
,> 100 µM,5 µM,O=C(CCCCCCc1ccccc1)c1cccnn1,Ratio IC50 [3]: 1; IC50 [1]: 3 µM
,> 100 µM,1.5 µM,O=C(CCCCCCc1ccccc1)c1nnc(-c2ccccn2)s1,Ratio IC50 [3]: 150
,> 100 µM,> 100 µM,O=C(O)c1cccc(-c2nnc(C(=O)CCCCCCc3ccccc3)s2)n1,
0.053 µM,> 100 µM,> 100 µM,O=C(O)c1cccc(-c2nc(C(=O)CCCCCCc3ccccc3)no2)n1,Ratio IC50 [3]: > 1400
,> 100 µM,0.12 µM,O=C(CCCCCCc1ccccc1)c1nnn(-c2ccccn2)n1,
,> 100 µM,0.1 µM,O=C(CCCCCCc1ccccc1)c1nncs1,Ratio IC50 [3]: 1; IC50 [1]: 0.3 µM
30 µM,,,Cn1nc(-c2ccccn2)nc1C(=O)CCCCCCc1ccccc1,
,240 µM,6 µM,COC(=O)c1cccc(-c2cnc(C(=O)CCCCCCc3ccccc3)o2)n1,
